Pf Dd2 inh = P. falciparum Dd2 growth inhibitors, primary screen, SYBR Green fluorescence, single dose replicates. 72 h; stronger effect = lower value. activity change, % at 10 µM. 94,000 compounds, 2.3% hits; in the data active = activity change below about -80%; inconclusive = no clear call, values can overlap the other calls
IDH1 R132H inh = inhibitors of IDH1 R132H reductase, primary screen, biochemical, plate reader, single point; Isocitrate dehydrogenase [NADP] cytoplasmic (Homo sapiens), O75874; diaphorase/resazurin fluorescence, 60 min; inhibition, % at 10 µM; 70,000 compounds, 0.18% hits; AID 624101, 2012; in the data active = inhibition above about 34%; inconclusive = no clear call, values can overlap the other calls; inactive = below about 11%
Target sequence (O75874 whole entry R132H): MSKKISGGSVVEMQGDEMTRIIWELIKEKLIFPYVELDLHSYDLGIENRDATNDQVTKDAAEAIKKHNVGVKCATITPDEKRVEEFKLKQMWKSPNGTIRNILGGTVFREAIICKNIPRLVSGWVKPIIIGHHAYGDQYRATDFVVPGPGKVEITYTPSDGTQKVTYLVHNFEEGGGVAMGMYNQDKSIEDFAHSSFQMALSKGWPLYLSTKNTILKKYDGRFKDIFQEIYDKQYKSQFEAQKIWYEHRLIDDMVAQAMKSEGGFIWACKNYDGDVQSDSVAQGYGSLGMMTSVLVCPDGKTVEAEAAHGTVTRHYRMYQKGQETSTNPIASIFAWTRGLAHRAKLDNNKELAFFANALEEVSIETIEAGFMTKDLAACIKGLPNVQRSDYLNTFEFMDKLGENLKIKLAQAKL
T cruzi growth-1 = T. cruzi intracellular proliferation inhibitors, primary screen, cell-based, beta-gal Tulahuen parasites, NIH3T3 host, luminescence | inhibition, % at 8.34 µM | 77,000 compounds, 5.9% hits | T. cruzi beta-gal in NIH3T3, GalScreen luminescence, 90 h;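 active = mean inhibition above about 93%, with at least 55% of replicates each passing it, limit read from the data, passing the limit was not always enough; inconclusive = only one of those two conditions holds; inactive = neither condition holds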
KDM4C inh = inhibitors of GASC-1 (KDM4C) histone demethylase, primary screen, biochemical, single concentration HTS. Lysine-specific demethylase 4C (Homo sapiens), Q9H3R0. GST-KDM4C 2-372, H3K9me3 peptide, LANCE TR-FRET. inhibition, % at 12.5 µM. 96,000 compounds, 0.15% hits;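 active = mean replicate inhibition above about 25%, with at least 55% of replicates also reaching it, limit read from the data, passing the limit was not always enough; inconclusive = only one of those two conditions met; inactive = neither condition met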
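System: N-terminal GST-fused human GASC-1 (KDM4C) fragment, residues 2-372 / Amount: 10 nM GST-KDM4C in enzyme reaction / Also added: H3K9me3 peptide with Fe(II)/2OG / Times: 30 min demethylation and 1 h detection at room temperature / Signal: LANCE TR-FRET / Read-out basis: Fall in 671/618 emission ratio as inhibition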
T cruzi growth-2 = T. cruzi intracellular proliferation inhibitors, confirmation, cell-based, NIH3T3 host, beta-gal parasite, luminescence, cherry-pick. 5,600 compounds, 72% hits. shares compounds with T cruzi growth-1. T. cruzi beta-gal in NIH3T3, GalScreen luminescence, 90 h. inhibition, % at 8.35 µM;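 active = mean replicate inhibition above about 95% and at least 55% of replicates individually reaching it, limit read from the data; inconclusive = only one of the two criteria is met; inactive = neither criterion is met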
T cruzi growth-3 = inhibitors of intracellular T. cruzi replication, confirmation, NIH3T3 host cells, beta-gal parasites, cherry-pick, set 2 | 5,600 compounds, 21% hits | AID 651740, 2012 | shares compounds with T cruzi growth-1 | inhibition, % at 2.09 µM | T. cruzi beta-gal in NIH3T3, GalScreen luminescence, 90 h;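 active = mean inhibition above about 95%, with at least 55% of replicates also reaching it, limit read from the data; inconclusive = meets just one of the two conditions; inactive = meets neither condition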
3T3 cytotox = cytotoxicity in mouse NIH/3T3 fibroblasts, confirmation, cytotoxicity control for T. cruzi proliferation inhibitor project, cell-based, cherry-pick, single point; shares compounds with T cruzi growth-1; NIH/3T3 viability, CellTiter-Glo ATP luminescence, 90 h; cytotoxicity (signal decrease), % at 8.35 µM; 5,600 compounds, 14% hits;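 active = mean signal decrease across replicates above about 35% based on untreated-well scatter, with enough replicates individually passing, limit read from the data; inconclusive = no rule stated though some were filed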
3T3 cytotox 2 = NIH/3T3 fibroblast cytotoxicity, confirmation, cytotoxicity control, cell-based, cherry-pick, single point, set 2. NIH/3T3 viability, CellTiter-Glo ATP luminescence, 90 h. inhibition, % at 24.9 µM. shares compounds with T cruzi growth-1. 5,600 compounds, 56% hits. AID 651744, 2012;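 active = mean loss of cell viability signal at or above a set limit, and enough replicates individually reaching it; inconclusive = meets only the mean limit or only the replicate share; inactive = meets neither condition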
Numbers stand for hits; i = inactive; ? = inconclusive; nt = no result shown. Only some compounds are listed: those with a hit (about 5.8% of all), similar ones and a draw of the others.

SMILES	Pf Dd2 inh	IDH1 R132H inh	T cruzi growth-1	KDM4C inh	T cruzi growth-2	T cruzi growth-3	3T3 cytotox	3T3 cytotox 2
O=C(C[C@H]1CC[C@H](NC(=O)c2ccncc2)[C@H](CO)O1)Nc1ccc(-c2ccccc2)cc1	i	nt	nt	i	nt	nt	nt	nt
C[C@@H]1CN([C@@H](C)CO)C(=O)c2cc(NC(=O)Cc3ccccc3)ccc2O[C@@H](C)CCCCO[C@H]1CN(C)C(=O)CCC(F)(F)F	nt	i	i	i	nt	nt	nt	nt
C[C@@H]1CN([C@@H](C)CO)C(=O)c2cc(N(C)C)ccc2O[C@@H](C)CCCCO[C@H]1CN(C)C(=O)Cc1ccccc1	i	nt	i	i	nt	nt	nt	nt
C[C@H]1CCCCO[C@H](CN(C)S(=O)(=O)c2ccc(Cl)cc2)[C@@H](C)CN([C@@H](C)CO)C(=O)c2cc(NS(=O)(=O)c3cccs3)ccc2O1	nt	nt	113.9	i	104.3	i	i	i
CCCC#Cc1ccc2c(c1)O[C@@H](CN(C)C(=O)NCCC)[C@@H](C)CN([C@@H](C)CO)S2(=O)=O	i	i	i	i	nt	nt	nt	nt
Cc1ccccc1S(=O)(=O)N1[C@H](C#N)[C@H](c2ccc(-c3ccccc3)cc2)[C@H]1CO	i	nt	103	i	98	i	41	47
C[C@@H]1CN([C@@H](C)CO)S(=O)(=O)c2ccc(C#CCN(C)C)cc2O[C@H]1CN(C)Cc1cccnc1	i	i	98	i	108	103	i	43
COCC#Cc1ccc([C@@H]2[C@@H](CO)N3CCCCN(Cc4cncnc4)C[C@@H]23)cc1	i	nt	106	i	?	i	i	i
C[C@@H]1CN([C@@H](C)CO)C(=O)Cc2cc(NC(=O)C3CCCCC3)ccc2O[C@@H]1CN(C)CC1CC1	i	i	97	i	i	i	i	i
C[C@@H]1CN([C@H](C)CO)C(=O)c2cc(NS(=O)(=O)c3ccc(Cl)cc3)ccc2O[C@@H](C)CCCCO[C@H]1CN(C)C(=O)Nc1ccc(C(F)(F)F)cc1	i	i	i	i	nt	nt	nt	nt
CO[C@@H](CN(C)C(=O)Nc1ccc(Cl)cc1)[C@H](C)CN(Cc1ccccc1Cl)[C@@H](C)CO	i	i	i	i	nt	nt	nt	nt
C[C@@H]1CN([C@H](C)CO)C(=O)c2cc(NC(=O)Nc3ccc(F)cc3)ccc2O[C@@H](C)CCCCO[C@@H]1CN(C)S(=O)(=O)c1ccccc1	-82	i	103	i	i	i	i	i
N#Cc1cccc(-c2ccc([C@@H]3[C@@H](CO)N4CCCCN(Cc5ccccc5F)C[C@H]34)cc2)c1	i	nt	i	i	nt	nt	nt	nt
CC(C)NC(=O)Nc1ccc2c(c1)C(=O)N([C@@H](C)CO)C[C@@H](C)[C@@H](CN(C)C(=O)NC1CCCCC1)OCCCC[C@H](C)O2	i	i	i	i	nt	nt	nt	nt
C[C@H]1CCCCO[C@H](CN(C)S(=O)(=O)c2cccs2)[C@@H](C)CN([C@@H](C)CO)C(=O)c2cc(NC(=O)Nc3ccccc3)ccc2O1	nt	i	107.1	i	105.6	i	i	27.4
C[C@@H]1CN([C@H](C)CO)S(=O)(=O)c2ccc(C#CC3CCCC3)cc2O[C@H]1CN(C)S(C)(=O)=O	i	i	i	i	nt	nt	nt	nt
COC(=O)c1cc(OC)c(OC)cc1NC(=O)COc1cc(C)c(Br)cc1C	nt	i	nt	nt	nt	nt	nt	nt
C[C@@H]1CN([C@@H](C)CO)S(=O)(=O)c2ccc(C#CC3CCCCC3)cc2O[C@H]1CN(C)C	i	i	118	i	104	101	38	104
O=C(C[C@H]1CC[C@@H]2[C@H](COC[C@@H](O)CN2S(=O)(=O)c2ccccc2)O1)NCC1CCCCC1	i	nt	i	nt	nt	nt	nt	nt
CC(C)NC(=O)Nc1ccc2c(c1)C(=O)N([C@@H](C)CO)C[C@@H](C)[C@H](CN(C)C(=O)NC1CCCCC1)OCCCC[C@@H](C)O2	i	i	97	i	i	i	i	i
Cc1ncc2ccccc2c1C#N	nt	i	nt	nt	nt	nt	nt	nt
